Here are results for 1 compound from PMC4600222 (Chemmedchem, 2015).

A short description of data set [1]: Pharmacokinetics in mice after intragastric administration. Type of data set: in vivo.
Another data set can be described thus: Acute toxicity in mice. The data set is classed as in vivo. The settings on record: no indications of adverse effects.
Data set [2] relates to 46 RV serotypes and 14 EV strains. The data set can be described thus: CPE inhibition assays in HeLa cells, panel of 60 RV and EV strains. The data set is classed as cell-based, rhinovirus, enterovirus.
Another data set is described as follows: Plasma stability. Type of data set: in vitro ADME.
Another data set has as its system CVB3 97927 (I1092). The data set can be described thus: CPE inhibition in HeLa cells, CVB3 97927. The data set is classed as cell-based, coxsackievirus B3. Particulars: Enterovirus B, read-out: IC50, cytopathic effect of CVB3 97927. In general terms: Damage to the host cells serves as the signal in cytopathic effect assays.
Another data set can be described thus: Subacute. The data set is classed as in vivo. The settings on record: 12.5, 50 and 200 mg kg^−1, 30 days, male BALB/c mice; acute >3 g kg^−1.
Another data set has as its system CVB3 Nancy (L1092). The data set can be described thus: CPE inhibition in HeLa cells, CVB3 Nancy. The data set is classed as cell-based, coxsackievirus B3. Particulars: Enterovirus B, read-out: IC50, cytopathic effect of CVB3 Nancy.
For a further data set, the target named is K+ channel (hERG) (Homo sapiens, UniProt Q12809). The data set can be described thus: QT prolongation K+ channel.
Chain of K+ channel (hERG) (Q12809 whole entry, canonical isoform): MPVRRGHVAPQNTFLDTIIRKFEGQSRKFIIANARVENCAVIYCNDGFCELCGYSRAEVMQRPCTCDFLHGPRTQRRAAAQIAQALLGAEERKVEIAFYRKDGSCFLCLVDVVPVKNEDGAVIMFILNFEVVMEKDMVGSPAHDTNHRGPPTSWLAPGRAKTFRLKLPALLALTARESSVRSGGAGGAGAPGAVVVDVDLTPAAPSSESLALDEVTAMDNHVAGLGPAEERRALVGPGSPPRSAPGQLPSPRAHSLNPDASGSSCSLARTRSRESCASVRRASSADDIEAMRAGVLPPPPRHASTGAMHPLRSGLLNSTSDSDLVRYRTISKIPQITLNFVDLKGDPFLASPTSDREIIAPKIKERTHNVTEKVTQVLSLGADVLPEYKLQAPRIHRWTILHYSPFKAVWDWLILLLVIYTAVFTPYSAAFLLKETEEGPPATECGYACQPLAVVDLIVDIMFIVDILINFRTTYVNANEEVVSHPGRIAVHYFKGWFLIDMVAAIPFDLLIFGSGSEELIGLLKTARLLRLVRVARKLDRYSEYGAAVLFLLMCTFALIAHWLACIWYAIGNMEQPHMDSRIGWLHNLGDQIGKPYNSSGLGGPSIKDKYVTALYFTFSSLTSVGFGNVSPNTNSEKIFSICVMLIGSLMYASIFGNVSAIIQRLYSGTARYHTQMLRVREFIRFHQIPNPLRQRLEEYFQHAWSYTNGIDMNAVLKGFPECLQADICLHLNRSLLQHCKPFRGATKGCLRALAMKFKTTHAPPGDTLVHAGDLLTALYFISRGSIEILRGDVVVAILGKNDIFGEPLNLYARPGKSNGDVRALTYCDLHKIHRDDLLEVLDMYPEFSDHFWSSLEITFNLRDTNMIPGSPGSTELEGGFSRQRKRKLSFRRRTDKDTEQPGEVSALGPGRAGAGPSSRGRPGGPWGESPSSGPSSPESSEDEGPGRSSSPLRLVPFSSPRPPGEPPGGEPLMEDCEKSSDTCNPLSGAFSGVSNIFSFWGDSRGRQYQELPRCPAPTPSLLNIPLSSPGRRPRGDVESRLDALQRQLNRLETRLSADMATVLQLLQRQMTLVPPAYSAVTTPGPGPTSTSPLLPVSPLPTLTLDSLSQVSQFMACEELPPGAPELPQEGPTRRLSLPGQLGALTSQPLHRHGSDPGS
In data set [3] the test system is CYP1A2, CYP2B6, and CYP3A4. The data set can be described thus: Induction of cytochrome P450 isoforms. The data set is classed as in vitro ADME.
A further data set concerns CVB3 Nancy wildtype. The data set can be described thus: Plaque reduction assay in HeLa cells, CVB3 Nancy wildtype. The data set is classed as cell-based, coxsackievirus B3. The settings on record: Enterovirus B, read-out: IC50 plaque inhibition, CVB3 Nancy wildtype. The method, boiled down: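 Plaque reduction assay in HeLa cells on wild-type CVB3 Nancy and on compound-resistant variants. The variants were isolated from wild-type pools under 1 μg mL−1 (2.7 μm) test compound, and their amino acid substitutions were identified by genetic characterization. IC50 is taken from plaque inhibition. Means and/or SD come from at least three assays.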

In data set [4] the test system is CYP1A, CYP2B6, CYP2C8, CYP2C9, CYP2C19, CYP2D6, and CYP3A. The data set can be described thus: Inhibition of cytochrome P450 isoforms. Type of data set: in vitro ADME.
The subject of the next data set is CVB3 Nancy. The data set can be described thus: Mechanism of action, modified plaque reduction assay. Particulars: 0.5 and 1 μM. Type of data set: cell-based, coxsackievirus B3.
For a further data set, the system named is CVB3 31-1-93. The data set can be described thus: CVB3-induced chronic myocarditis in NMRI mice. Type of data set: in vivo. Particulars: 100 mg kg^−1 orally twice daily for 7 days.
A further data set is described as follows: Metabolic stability. The data set is classed as in vitro ADME.

In turn, `Nc1nc(-c2ccccc2)nc2[nH]nc(Nc3ccc(C(F)(F)F)cc3)c12` [Compound 36, 3-(4-trifluoromethylphenyl)amino-6-phenylpyrazolo[3,4-d]pyrimidine-4-amine] registered a Cl in data set [1] (mice, 100 mg/kg intragastric) of 10.42 mL·h/kg. Also, in [1] (mouse, plasma, po, 100 mg/kg), the AUC stood at 9600 ng·h/mL, the AUC(0-t) was determined as 6420 ng·h/mL, the MRT came to 3.54 h and the Tmax is 3 h. Besides, in [1] (mouse, plasma, po, 100 mg/kg), the half-life is 3.5 h and the k el is 5e-05 s⁻¹. This compound also displayed an Acute toxicity in “Acute toxicity in mice” of more than 3 g/kg. In data set [2] (Enterovirus, HeLa, read-out: IC50 values for high-level pleconaril-resistant viruses), the IC50 was 40 to 640 nM. In addition, the strains inhibited in data set [2] (of the 60 strains tested, CPE inhibition, HeLa cells) amounted to 52. Moreover, the “Plasma stability (human), remaining (%)” value in the data set “Plasma stability” stood at 100%. For the same compound, the IC50 in the data set with CVB3 97927 (I1092) came to 1050 nM. The “acute and chronic toxicological studies, overall finding” value in the data set “Subacute” is reported as “no indications of adverse anatomical, behavioral or physiological effects”. In addition, the IC50 in the data set on CVB3 Nancy (L1092) came out at 160 nM. Besides, the “QT prolongation K+ channel (hERG)” value at K+ channel (hERG) is recorded as “low”. In addition, the “Induction of CYP1A2, CYP2B6, and CYP3A4” value in [3] is on record as “neither an inducer nor an inhibitor”. Moreover, the IC50 in the data set with CVB3 Nancy wildtype was determined as 160 ± 30 nM. Further, the “Inhibition of CYP1A, CYP2B6, CYP2C8, CYP2C9, CYP2C19, CYP2D6, and CYP3A” value in [4] was “neither an inducer nor an inhibitor”. For the same compound, the “effect on virus infectivity, incubation with cell-free virus” value in the data set on CVB3 Nancy (1 h at 37 °C, then diluted 1:10^6) is on record as “strong loss of virus infectivity”. In addition, the “effect on virus-induced plaque formation, pretreatment of cells” value in the data set with CVB3 Nancy (cells pretreated prior to virus inoculation) is given as “no effect”. Moreover, the “antiviral effect, treatment started 3 h prior to or 1 and 3 days p. i.” value in the data set with CVB3 31-1-93 is reported as “strong antiviral effect”. For the same compound, the “therapeutic effect, treatment started 7 days p. i.” value in the data set with CVB3 31-1-93 (start 7 days p. i., results not shown) is “No therapeutic effect”. The “Metabolic stability (human liver microsomes), remaining %” value in “Metabolic stability” is 100%.

Broadly, the AUC is the area under the concentration-time curve, a measure of exposure. A low value points to less exposure. As a reminder, the AUC(0-t) is the area under the concentration-time curve up to a stated or last time point. A high value points to more exposure. Usually MRT stands for a mean duration of stay, worked out from the concentration-time curve. The term Tmax denotes the time from dosing to the highest level. The half-life is the time needed for the level to fall by half in the phase considered. For orientation: IC50 means the point on the concentration scale where inhibition reaches its midpoint.
